Assay results from ChEMBL document CHEMBL1275347, “New fluoro derivatives of the pyrazolo[5,1-c][1,2,4]benzotriazine 5-oxide system: evaluation of fluorine binding properties in the benzodiazepine site on γ-aminobutyrric acid type A (GABA(A)) receptor. Design, synthesis, biological, and molecular modeling investigation” (J Med Chem, 2010).
Active and inactive are the calls of the source. The calls are words filed in the database; no cut-off is given here.

What was measured:
Bos taurus = organism: Bos taurus; assay: Displacement of [3H]Ro15-1788 from GABA(A) receptor benzodiazepine site in bovine brain membrane at 10 uM; format: cell membranes
Outline: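 Percent inhibition of specific [3H]Ro15-1788 binding to bovine cerebral cortex membranes in 50 mM Tris-citrate pH 7.4, measured with test compound at 10 μM.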

[1] = Displacement of [3H]Ro15-1788 from GABA(A) receptor benzodiazepine site in bovine brain membrane; format: cell membranes, Bos taurus
Outline: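 Bovine cerebral cortex membranes were diluted in 50 mM Tris-citrate pH 7.4 and used for [3H]Ro15-1788 displacement, with at least six test concentrations. Five experiments were run in triplicate. IC50 came from iterative curve fitting and Ki from Cheng-Prusoff, reported as mean ± SEM. Ki was derived only where inhibition at 10 μM exceeded 80%.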

Mus musculus [2] = assay: Effect on learning and memory process in CD1 albino mouse assessed as improvement in retention latency at 10 mg/kg, po after 24 hrs by passive avoidance test; format: functional, organism-based; set-up: dose 10 mg/kg
Outline: (§1)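 Passive avoidance test in male CD-1 mice. Compounds were given po 30 min before training, and retention latency was tested 24 h later. n = 9-11 per group, mean ± SEM.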

Mus musculus [3] = assay: Effect on learning and memory process in CD1 albino mouse assessed as improvement in retention latency at 30 mg/kg, po after 24 hrs by passive avoidance test; format: functional, organism-based; set-up: dose 30 mg/kg; outline: as §1
Mus musculus [4] = assay: Anticonvulsant activity in CD1 albino mouse assessed as protection against pentylenetetrazole-induced shock and convulsion at 10 mg/kg, ip treated after 30 mins of pentylenetetrazole measured for 30 mins; format: functional; conditions: route intraperitoneal
Mus musculus [5] = assay: Effect on learning and memory process in CD1 albino mouse assessed as improvement in retention latency at 3 mg/kg, po after 24 hrs by passive avoidance test; format: functional, organism-based; set-up: dose 3 mg/kg; outline: as §1
Mus musculus [6] = assay: Anxiolytic activity in CD1 albino mouse at 10 mg/kg, po by light/dark box test; format: functional, organism-based; set-up: dose 10 mg/kg
Outline: (§2)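 Male CD-1 mice dosed po in 1% CMC 30 min before the light-dark box test. Each mouse was placed in the centre of the lit area facing away from the dark side and explored for 5 min. Transfers between compartments and time spent in the light were scored. n = 9-10 per group, mean ± SEM.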

Mus musculus [7] = assay: Effect on learning and memory process in CD1 albino mouse assessed as improvement in retention latency at 100 mg/kg, po after 24 hrs by passive avoidance test; format: functional, organism-based; set-up: dose 100 mg/kg
Outline: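 Passive avoidance in male CD-1 mice; flumazenil suspended in 1% carboxymethylcellulose, dosed 30 min before training; retention test 24 h later, retention latency recorded. 9-11 mice per group; mean ± SEM versus control.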

Mus musculus [8] = assay: Anticonvulsant activity in CD1 albino mouse assessed as protection against pentylenetetrazole-induced shock and convulsion at 30 mg/kg, ip treated after 30 mins of pentylenetetrazole measured for 30 mins; format: functional; conditions: route intraperitoneal
Mus musculus [9] = assay: Anxiolytic activity in CD1 albino mouse at 10 mg/kg, po by light/dark box test in presence of 100 mg/kg, po flumazenil; format: functional, organism-based
Mus musculus [10] = assay: Effect on duration of loss of righting reflex in ethanol-induced in CD1 albino mouse at 3 mg/kg, po preincubated 30 mins before ethanol challenge; format: functional, organism-based; set-up: dose 3 mg/kg
Outline: (§3)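 Male CD-1 mice given compound po in 1% carboxymethylcellulose 30 min before ethanol (4 g/kg ip). Sleep time is the duration of loss of righting reflex, capped at 210 min. Values are mean ± SEM of treated mice.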

Mus musculus [11] = assay: Toxicity in CD1 albino mouse assessed as myorelaxant activity over 35 mins at 30 mg/kg, po by grip-strength meter assay; format: organism-based; set-up: dose 30 mg/kg, route oral; conditions: in vivo
Outline: (§4)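 Grip-strength meter test in male CD-1 mice given compound po in 1% CMC 30 min before testing. Grip force was read in g at 35 min. Values are mean ± SEM.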

Mus musculus [12] = assay: Effect on duration of loss of righting reflex in ethanol-induced in CD1 albino mouse at 10 mg/kg, po preincubated 30 mins before ethanol challenge; format: functional, organism-based; set-up: dose 10 mg/kg; outline: as §3
Mus musculus [13] = assay: Anxiolytic activity in CD1 albino mouse assessed as sleeping time at 10 mg/kg, po pretreated 30 mins before test; format: functional; outline: as §3
Mus musculus [14] = assay: Anxiolytic activity in CD1 albino mouse assessed as sleeping time at 3 mg/kg, po pretreated 30 mins before test; format: functional; outline: as §3
Mus musculus [15] = assay: Toxicity in CD1 albino mouse assessed as number of falls from rod over 30 seconds at 30 mg/kg, po after 25 mins of drug administration by rotarod test; format: organism-based; set-up: dose 30 mg/kg, route oral; conditions: in vivo
Outline: (§5)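 Rota-rod test in male CD-1 mice dosed po in 1% CMC. Falls from the rod were counted over 30 s, 25 min after dosing. Methods give the rod speed as 24 rpm; the table gives 16 rpm. Values are mean ± SEM.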

Mus musculus [16] = assay: Toxicity in CD1 albino mouse assessed as number of falls from rod over 30 seconds at 10 mg/kg, po after 25 mins of drug administration by rotarod test; format: organism-based; set-up: dose 10 mg/kg, route oral; conditions: in vivo; outline: as §5
Mus musculus [17] = assay: Toxicity in CD1 albino mouse assessed as myorelaxant activity over 35 mins at 10 mg/kg, po by grip-strength meter assay; format: organism-based; set-up: dose 10 mg/kg, route oral; conditions: in vivo; outline: as §4
Mus musculus [18] = assay: Anxiolytic activity in CD1 albino mouse at 30 mg/kg, po by light/dark box test; format: functional, organism-based; set-up: dose 30 mg/kg; outline: as §2
Mus musculus [19] = assay: Anxiolytic activity in CD1 albino mouse at 3 mg/kg, po by light/dark box test; format: functional, organism-based; set-up: dose 3 mg/kg; outline: as §2
Mus musculus [20] = assay: Toxicity in CD1 albino mouse at 10 mg/kg, po in presence of 100 mg/kg, po flumazenil; format: organism-based; conditions: in vivo
Mus musculus [21] = assay: Anxiolytic activity in CD1 albino mouse assessed as sleeping time at 0.3 mg/kg, ip pretreated 20 mins before test; format: functional; conditions: route intraperitoneal
Outline: (§6)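 Male CD-1 mice given diazepam ip (suspended in 1% carboxymethylcellulose) 20 min before test. Ethanol 4 g/kg ip injected […]; duration of loss of righting reflex taken as sleep time, capped at 210 min. Mean ± SEM; ANOVA with Scheffe post hoc test versus 1% CMC controls.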

Mus musculus [22] = assay: Anxiolytic activity in CD1 albino mouse assessed as sleeping time at 1 mg/kg, ip pretreated 20 mins before test; format: functional; conditions: route intraperitoneal; outline: as §6

## [O-][n+]1nc2c(F)cnn2c2cc(Cl)ccc21
Bos taurus
  inhibition: 50%

## [O-][n+]1nc2c(F)cnn2c2cc(OCc3ccco3)ccc21
[1]
  Ki: 129 nM

## COc1ccccc1C(=O)c1cnn2c1n[n+]([O-])c1ccc(C(F)(F)F)cc12
[1]
  Ki: 1540 nM

## [O-][n+]1nc2c(-c3ccoc3)cnn2c2cc(C(F)(F)F)ccc21
[1]
  Ki: 112 nM

## [O-][n+]1nc2c(I)cnn2c2cc(C(F)(F)F)ccc21
[1]
  Ki: 18 nM

## [O-][n+]1nc2c(Br)cnn2c2cc(C(F)(F)F)ccc21
[1]
  Ki: 139 nM

## C#CCOc1ccc2c(c1)n1ncc(F)c1n[n+]2[O-]
[1]
  Ki: 268 nM

## [O-][n+]1nc2c(I)cnn2c2cc(OC(F)F)ccc21
Mus musculus [2]
  Activity: inactive
Mus musculus [3]
  Activity: inactive
Mus musculus [4]
  Activity: 0%
Mus musculus [5]
  Activity: inactive
Mus musculus [6]
  Activity: Active
[1]
  Ki: 2.47 nM

## CCOC(=O)c1cnn2c1n[n+]([O-])c1cc(C(F)(F)F)ccc12
Bos taurus
  inhibition: 3%

## FC(F)Oc1ccc2nnc3c(I)cnn3c2c1
[1]
  Ki: 5.01 nM

## CCOC(=O)c1ncn2c1CN(C)C(=O)c1cc(F)ccc1-2
Mus musculus [7]
  Activity: Active

## COc1ccccc1COC(=O)c1cnn2c1n[n+]([O-])c1ccc(C(F)(F)F)cc12
Mus musculus [2]
  Activity: inactive
Mus musculus [8]
  Activity: 0%
Mus musculus [9]
  Activity: inactive
Mus musculus [10]
  Activity: inactive
Mus musculus [11]
  Activity: 48.5 g
Mus musculus [12]
  Activity: inactive
Mus musculus [13]
  Time: 54.3 s
Mus musculus [4]
  Activity: 0%
Mus musculus [14]
  Time: 36.2 s
Mus musculus [15]
  Activity: 0.2
Mus musculus [6]
  Activity: Active
[1]
  Ki: 5.8 nM
Mus musculus [16]
  Activity: 0.2
Mus musculus [17]
  Activity: 51.7 g

## O=C(OCc1cccs1)c1cnn2c1n[n+]([O-])c1ccc(C(F)(F)F)cc12
Mus musculus [18]
  Activity: Active
Mus musculus [2]
  Activity: Active
Mus musculus [8]
  Activity: 0%
Mus musculus [19]
  Activity: Active
Mus musculus [20]
  Activity: Non-toxic
Mus musculus [10]
  Activity: inactive
Mus musculus [11]
  Activity: 57.9 g
Mus musculus [12]
  Activity: inactive
Mus musculus [13]
  Time: 40.8 s
Mus musculus [4]
  Activity: 0%
Mus musculus [14]
  Time: 48.6 s
Mus musculus [15]
  Activity: 0.2
Mus musculus [5]
  Activity: Active
Mus musculus [6]
  Activity: Active
[1]
  Ki: 10 nM
Mus musculus [16]
  Activity: 0.1
Mus musculus [17]
  Activity: 52.6 g

## [O-][n+]1nc2c(F)cnn2c2cc(OCc3ccccc3OC(F)(F)F)ccc21
Bos taurus
  inhibition: 27%

## [O-][n+]1nc2c(F)cnn2c2cc(OCc3cccs3)ccc21
[1]
  Ki: 93.3 nM

## O=C(c1cccs1)c1cnn2c1n[n+]([O-])c1ccc(C(F)(F)F)cc12
[1]
  Ki: 164 nM

## [O-][n+]1nc2c(Cl)cnn2c2cc(C(F)(F)F)ccc21
[1]
  Ki: 175 nM

## CCOC(=O)c1cnn2c1n[n+]([O-])c1ccc(C(F)(F)F)cc12
[1]
  Ki: 316 nM

## COc1ccccc1COC(=O)c1cnn2c1n[n+]([O-])c1cc(C(F)(F)F)ccc12
Bos taurus
  inhibition: 38%

## CCOC(=O)c1cnn2c1nnc1ccc(OC(F)F)cc12
[1]
  Ki: 51.7 nM

## COc1ccccc1COc1ccc2c(c1)n1ncc(F)c1n[n+]2[O-]
[1]
  Ki: 3.19 nM

## O=C(OCc1cccs1)c1cnn2c1nnc1ccc(OC(F)F)cc12
[1]
  Ki: 1.04 nM

## [O-][n+]1nc2c(-c3ccsc3)cnn2c2cc(C(F)(F)F)ccc21
[1]
  Ki: 192 nM

## [O-][n+]1nc2c(F)cnn2c2cc(OCc3ccncc3)ccc21
[1]
  Ki: 381 nM

## CCOC(=O)c1cnn2c1n[n+]([O-])c1ccc(OC(F)F)cc12
[1]
  Ki: 5.75 nM

## [O-][n+]1nc2c(Br)cnn2c2ccc(C(F)(F)F)cc21
Bos taurus
  inhibition: 38%

## O=C(OCc1cccs1)c1cnn2c1n[n+]([O-])c1cc(C(F)(F)F)ccc12
Bos taurus
  inhibition: 34%

## CN1C(=O)CN=C(c2ccccc2)c2cc(Cl)ccc21 [DIAZEPAM]
Mus musculus [21]
  Time: 134.5 s
Mus musculus [22]
  Time: 14.5 s
[1]
  Ki: 10 nM

## [O-][n+]1nc2c(-c3cccs3)cnn2c2cc(C(F)(F)F)ccc21
[1]
  Ki: 57 nM
